NR2E3 ag-1: inhibitors of NR2E3-RetCOR corepressor binding, primary screen, NR2E3 agonist project, biochemical, TR-FRET, GST-NR2E3, biotin-RetCOR. inhibition of corepressor binding, % at 4.78 µM. 1536-well. Photoreceptor-specific nuclear receptor (Homo sapiens), Q9Y5X4. AID 2300, 2010. 0.12% of 320,000 active;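 active = percent inhibition above the cutoff of mean plus 3 SD of all tested compounds, set per screening campaign, cut at about 20% in these data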;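 also: 0% = DMSO wells and 100% = biotin wells as full block of FRET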
Target sequence (Q9Y5X4 whole entry, looked up): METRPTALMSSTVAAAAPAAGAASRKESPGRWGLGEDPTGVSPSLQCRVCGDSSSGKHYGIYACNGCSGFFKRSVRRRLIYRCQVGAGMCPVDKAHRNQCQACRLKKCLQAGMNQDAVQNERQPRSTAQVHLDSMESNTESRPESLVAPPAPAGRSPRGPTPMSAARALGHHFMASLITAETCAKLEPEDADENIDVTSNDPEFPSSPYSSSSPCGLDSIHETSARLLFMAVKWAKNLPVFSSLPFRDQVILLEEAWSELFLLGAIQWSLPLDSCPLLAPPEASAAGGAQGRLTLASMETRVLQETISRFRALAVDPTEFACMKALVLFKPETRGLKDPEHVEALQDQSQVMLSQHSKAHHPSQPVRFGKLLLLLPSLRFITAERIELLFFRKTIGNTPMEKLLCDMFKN
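Material: NR2E3–RetCOR corepressor complex / Amount: 1.35 nM GST-NR2E3 / Medium: Tris pH 7.5 / Compound: single nominal compound dose of 4.8 µM / Incubation: 5 h at 4 °C / Technique: TR-FRET, Eu(K)-anti-GST donor, streptavidin-D2 acceptor, ex 340, em 617/671 nm / Read-out basis: percent loss of FRET ratio relative to control wells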
PG9 binder: binders of HIV-1 gp120 antibody PG9, primary screen, biochemical, TR-FRET | inhibition, % at 6.7 µM | TR-FRET gp120-PG9 antibody binding | 0.43% of 360,000 active | AID 624416, 2012 | HIV-1 gp120 / PG9 antibody interaction; in the data active = inhibition above about 8.5%
Rev-erbA mod: modulators of Rev-erb alpha DNA binding, primary screen, biochemical, FITC-DNA, fluorescence polarization, uHTS. Rev-erbα–FITC-DNA binding, 90 min. activity, % at 10 µM. 0.79% of 370,000 active. AID 1259318, 2017;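 active = activity above about 14%, limit read from the data; passing the limit was not always enough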;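 also: 0% = DMSO wells with 35 nM protein and 100% = DMSO wells with 750 nM protein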
NR2E3 ag-2: NR2E3 agonists in two-hybrid cells, primary screen, cell-based, luminescence, CHO-S, Gal4-NCOR/VP16-NR2E3 | Photoreceptor-specific nuclear receptor (Homo sapiens), Q9Y5X4 | AID 602229, 2012 | 0.35% of 360,000 active | luciferase | inhibition of corepressor binding, % at 3.98 µM;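 active = inhibition above the mean of all tested compounds plus 3 SD, cut at about 70% in these data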;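 also: 0% = DMSO with NR2E3 transfected cells and 100% = cells lacking NR2E3 construct; higher means lower luciferase signal from less NR2E3 corepressor binding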
Rev-erbA confirm: modulators of Rev-erb alpha DNA binding, confirmation, biochemical, FITC-DNA, fluorescence polarization, single point | shares compounds with Rev-erbA mod | 90 min | activation, % at 25 µM | 61% of 3,000 active | AID 1259319, 2017;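 active = activation at or above a set limit, or at least 3 SD above the negative control mean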;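 also: 0% = 35 nM protein with DMSO and 100% = 750 nM protein high control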
RORg counter: modulation of RORgamma DNA binding, dose response, counter-screen for Rev-erb alpha modulator project, biochemical, fluorescence polarization, FITC-DNA; shares compounds with Rev-erbA mod; purified RORgamma protein-FITC-DNA binding; IC50, µM; 8% of 910 active; AID 1259320, 2017;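 active = Compounds whose fitted half-maximal concentration for disrupting protein-DNA binding is below 10 micromolar; the record names Rev-erb in its text, so the target is in doubt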
* = called active by the depositor. Rows were chosen to be rich in hits. Some 1.4% of all compounds tested hit in one or more screens of this group.

`CC1(c2nc3ccccc3[nH]2)CCC(=O)N1Cc1cccs1` (centres undefined) gave PG9 binder -1, Rev-erbA mod 2 and NR2E3 ag-2 -4.
CC(C)NC(=O)/C(C#N)=C\c1ccc(N(C)C)o1 was read as NR2E3 ag-1 -13, PG9 binder -30, Rev-erbA mod 15*, NR2E3 ag-2 -22 and Rev-erbA confirm 12.
CCOc1ccc(/C(O)=C2/C(=O)C(=O)N(CCCn3ccnc3)C2c2cccs2)cc1Cl (centres undefined) was read as NR2E3 ag-1 7, PG9 binder 8, Rev-erbA mod 48*, NR2E3 ag-2 -87 and Rev-erbA confirm 47*.
O=C1NC(=S)N/C1=C/c1cc2c(cc1[N+](=O)[O-])OCO2 was read as NR2E3 ag-1 -1, PG9 binder -3, Rev-erbA mod 3 and NR2E3 ag-2 -28.
`COc1ccc(CCN2CC(C(=O)NCc3cnn(C)c3)CCC2=O)cc1` (centres undefined) gave PG9 binder 0, Rev-erbA mod 3 and NR2E3 ag-2 -3.
O=C(NCc1ccccc1)C1C(c2ccc3c(c2)OCO3)=Nc2ccccc2N1C(=O)c1cccc2ccccc12 (centres undefined) was read as PG9 binder -2, Rev-erbA mod 16* and Rev-erbA confirm 6.
`COc1ccccc1C1CC(=O)NC(C)=C1C(=O)OC(C)C` (centres undefined) gave NR2E3 ag-1 -3, PG9 binder 0, Rev-erbA mod 22*, NR2E3 ag-2 5 and Rev-erbA confirm 2.
Screening CC(=O)c1cc2c(cc1N/C(=N/S(=O)(=O)c1ccc(Br)cc1)c1ccccc1)OCO2 returned NR2E3 ag-1 2, PG9 binder 0, Rev-erbA mod 97*, NR2E3 ag-2 10 and Rev-erbA confirm 17.
Screening Cc1ccc(-c2c(C)sc(=NC(=O)c3ccco3)n2C)cc1 returned NR2E3 ag-1 5, PG9 binder 1, Rev-erbA mod 37*, NR2E3 ag-2 -142 and Rev-erbA confirm 16*.
Screening CC(C)Nc1nc(-c2ccncc2)nc(-c2ccc(Cl)cc2)c1C#N returned NR2E3 ag-1 2, PG9 binder -3, Rev-erbA mod 20*, NR2E3 ag-2 0 and Rev-erbA confirm 9.
`Cc1ccc(O)c(Nc2nc(-c3ccccc3)nc3ccccc23)c1` gave NR2E3 ag-1 1, PG9 binder 0, Rev-erbA mod 1 and NR2E3 ag-2 -6.
CCOC(=O)C1CCN(C(c2cc3c(C)ccc(C)c3[nH]c2=O)c2nnnn2C2CCCCC2)CC1 (centres undefined) was read as NR2E3 ag-1 5, PG9 binder 0, Rev-erbA mod 3 and NR2E3 ag-2 -19.
`Cc1ccc(S(=O)(=O)c2nnn3c2nc(N2CCN(c4ccccn4)CC2)c2ccccc23)cc1C` gave NR2E3 ag-1 2, PG9 binder 1, Rev-erbA mod 72*, NR2E3 ag-2 -3, Rev-erbA confirm 62* and RORg counter >40.
`CCCCCc1nc2c(c3c1CCCC3)CCCC2` gave NR2E3 ag-1 4, PG9 binder -2 and Rev-erbA mod 2.
Screening CN1OC[C@@H]2CN[C@H](c3ccc(-c4ccc(C#N)cc4)cc3)C[C@@H]21 returned PG9 binder 1, Rev-erbA mod -7 and NR2E3 ag-2 -62.
`O=C(Cc1ccc(Cl)cc1)NC(=S)Nc1ccccc1N1CCOCC1` gave NR2E3 ag-1 0, PG9 binder -1, Rev-erbA mod -1 and NR2E3 ag-2 7.
Cn1c2ccccc2c(=O)c2cc(C#Cc3ccsc3)ccc21 was read as NR2E3 ag-1 2, PG9 binder 0, Rev-erbA mod 22*, NR2E3 ag-2 -25 and Rev-erbA confirm 16.
For Cn1cc(C2N3CC4(C)CN2CC(C)(C3)C4=O)c2ccccc21 (centres undefined) the results were NR2E3 ag-1 -3, PG9 binder -1, Rev-erbA mod 17*, NR2E3 ag-2 9 and Rev-erbA confirm 18*.
`Cc1cc(O)c2c(CN3CCN(Cc4ccccc4)CC3)cc(=O)oc2c1` gave NR2E3 ag-1 1, PG9 binder -3, Rev-erbA mod -2 and NR2E3 ag-2 9.
Screening Clc1ccc(N2CCN(c3ncnc4c3oc3ccccc34)CC2)cc1 returned NR2E3 ag-1 4, PG9 binder 0, Rev-erbA mod 37*, NR2E3 ag-2 -2 and Rev-erbA confirm 12.
`O=C(CSc1nc(-c2ccco2)cc(C(F)(F)F)n1)N1CCCc2ccccc21` gave NR2E3 ag-1 2, PG9 binder 0, Rev-erbA mod 25*, NR2E3 ag-2 10 and Rev-erbA confirm 14.
`Cc1ccc(C(=O)Nc2cccc(C(F)(F)F)c2)cc1NC(=O)c1nccn1C` gave NR2E3 ag-1 -3, PG9 binder -3, Rev-erbA mod 20*, NR2E3 ag-2 -14, Rev-erbA confirm 23* and RORg counter >40.
`Cc1cccc(N2C(=O)c3cccc4c(N)ccc(c34)C2=O)c1` gave NR2E3 ag-1 -7, PG9 binder -7, Rev-erbA mod 245*, NR2E3 ag-2 -39, Rev-erbA confirm 199* and RORg counter inactive.
Cc1ccc(CNC(=O)CN(C)S(=O)(=O)c2cccc3cccnc23)cc1 was read as NR2E3 ag-1 3, PG9 binder -1, Rev-erbA mod -5 and NR2E3 ag-2 -4.
For CC[C@]12c3[nH]c4ccc(Cl)cc4c3CCN1C(=O)[C@@H](CC(=O)NCCc1ccccn1)C[C@@H]2C(=O)N1CCN(C(=O)c2ccco2)CC1 the results were PG9 binder 0, Rev-erbA mod -1 and NR2E3 ag-2 -19.
Screening O=C(NCCNC(=O)c1ccccc1O)c1ccccc1O returned NR2E3 ag-1 -1, PG9 binder -1, Rev-erbA mod 3 and NR2E3 ag-2 -13.
COc1ccc(NC(=O)N(C)C[C@@H]2Oc3ccc(NC(=O)NC(C)C)cc3CC(=O)N([C@H](C)CO)C[C@@H]2C)cc1 was read as PG9 binder -2, Rev-erbA mod -2 and NR2E3 ag-2 -8.
For CCN1C(=O)/C(=C/c2ccc(N3CCCC3)cc2)NC1=S the results were NR2E3 ag-1 -2, PG9 binder -9, Rev-erbA mod 56*, NR2E3 ag-2 6, Rev-erbA confirm 49* and RORg counter >40.
Screening CC(=O)/C(=N/Nc1ccccc1)N1CCOCC1 returned NR2E3 ag-1 -2, PG9 binder -3, Rev-erbA mod -5 and NR2E3 ag-2 2.

From PubChem BioAssay
